# Experiments:
# CCRF-CEM = assay: Growth inhibition of human CCRF-CEM cells incubated for 48 hrs by sulforhodamine B assay; assay type: functional
# Bos taurus = species: Bos taurus; assay: Displacement of [3H]colchicine from bovine brain tubulin at 5 uM measured after 10 mins by liquid scintillation counting method relative to control
# HeLa = assay: Growth inhibition of human HeLa cells measured after 96 hrs by sulforhodamine B assay; assay type: functional, cell-based
# How it was run: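 Exposed 96 h to varying compound concentrations in 0.5% DMSO. Cell protein measured by sulforhodamine B; IC50 = concentration halving the increase in cell protein versus untreated cultures.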
# HL-60(TB) = assay: Growth inhibition of human HL-60(TB) cells incubated for 48 hrs by sulforhodamine B assay; assay type: functional; conditions: HL-60, 48 h
# K562 = assay: Growth inhibition of human K562 cells incubated for 48 hrs by sulforhodamine B assay; assay type: functional; conditions: K562, 48 h
# MOLT-4 = assay: Growth inhibition of human MOLT4 cells incubated for 48 hrs by sulforhodamine B assay; assay type: functional; conditions: MOLT-4, 48 h
# RPMI-8226 = assay: Growth inhibition of human RPMI8226 cells incubated for 48 hrs by sulforhodamine B assay; assay type: functional; conditions: RPMI-8226, 48 h
# SR = assay: Growth inhibition of human SR cells incubated for 48 hrs by sulforhodamine B assay; assay type: functional
# A549 = assay: Growth inhibition of human A549/ATCC cells incubated for 48 hrs by sulforhodamine B assay; assay type: functional; conditions: A549, 48 h
# EKVX = assay: Growth inhibition of human EKVX cells incubated for 48 hrs by sulforhodamine B assay; assay type: functional
# HOP-62 = assay: Growth inhibition of human HOP62 cells incubated for 48 hrs by sulforhodamine B assay; assay type: functional; conditions: HOP-62, 48 h
# HOP-92 = assay: Growth inhibition of human HOP92 cells incubated for 48 hrs by sulforhodamine B assay; assay type: functional; conditions: HOP-92, 48 h
# NCI-H226 = assay: Growth inhibition of human NCI-H226 cells incubated for 48 hrs by sulforhodamine B assay; assay type: functional; conditions: NCI-H226, 48 h
# NCI-H23 = assay: Growth inhibition of human NCI-H23 cells incubated for 48 hrs by sulforhodamine B assay; assay type: functional; conditions: NCI-H23, 48 h
# NCI-H322M = assay: Growth inhibition of human NCI-H322M cells incubated for 48 hrs by sulforhodamine B assay; assay type: functional
# NCI-H460 = assay: Growth inhibition of human NCI-H460 cells incubated for 48 hrs by sulforhodamine B assay; assay type: functional; conditions: NCI-H460, 48 h
# NCI-H522 = assay: Growth inhibition of human NCI-H522 cells incubated for 48 hrs by sulforhodamine B assay; assay type: functional; conditions: NCI-H522, 48 h
# COLO 205 = assay: Growth inhibition of human COLO205 cells incubated for 48 hrs by sulforhodamine B assay; assay type: functional; conditions: COLO 205, 48 h
# HCC 2998 = assay: Growth inhibition of human HCC2998 cells incubated for 48 hrs by sulforhodamine B assay; assay type: functional; conditions: HCC 2998, 48 h
# HCT-116 = assay: Growth inhibition of human HCT116 cells incubated for 48 hrs by sulforhodamine B assay; assay type: functional; conditions: HCT-116, 48 h
# HCT-15 = assay: Growth inhibition of human HCT15 cells incubated for 48 hrs by sulforhodamine B assay; assay type: functional; conditions: HCT-15, 48 h
# KM12 = assay: Growth inhibition of human KM12 cells incubated for 48 hrs by sulforhodamine B assay; assay type: functional; conditions: KM12, 48 h
# SW-620 = assay: Growth inhibition of human SW620 cells incubated for 48 hrs by sulforhodamine B assay; assay type: functional; conditions: SW-620, 48 h
# SF-268 = assay: Growth inhibition of human SF268 cells incubated for 48 hrs by sulforhodamine B assay; assay type: functional; conditions: SF-268, 48 h
# SF-295 = assay: Growth inhibition of human SF295 cells incubated for 48 hrs by sulforhodamine B assay; assay type: functional; conditions: SF-295, 48 h
# SF-539 = assay: Growth inhibition of human SF539 cells incubated for 48 hrs by sulforhodamine B assay; assay type: functional; conditions: SF-539, 48 h
# SNB-19 = assay: Growth inhibition of human SNB19 cells incubated for 48 hrs by sulforhodamine B assay; assay type: functional; conditions: SNB-19, 48 h
# SNB-75 = assay: Growth inhibition of human SNB75 cells incubated for 48 hrs by sulforhodamine B assay; assay type: functional; conditions: SNB-75, 48 h
# U-251 = assay: Growth inhibition of human U251 cells incubated for 48 hrs by sulforhodamine B assay; assay type: functional; conditions: U-251, 48 h
# LOX IMVI = assay: Growth inhibition of human LOXIMVI cells incubated for 48 hrs by sulforhodamine B assay; assay type: functional
# Malme-3M = assay: Growth inhibition of human MALME-3M cells incubated for 48 hrs by sulforhodamine B assay; assay type: functional
# M14 = assay: Growth inhibition of human M14 cells incubated for 48 hrs by sulforhodamine B assay; assay type: functional; conditions: M14, 48 h
# MDA-MB-435 = assay: Growth inhibition of human MDA-MB-435 cells incubated for 48 hrs by sulforhodamine B assay; assay type: functional; conditions: MDA-MB-435, 48 h
# SK-MEL-28 = assay: Growth inhibition of human SK-MEL-28 cells incubated for 48 hrs by sulforhodamine B assay; assay type: functional; conditions: SK-MEL-28, 48 h
# SK-MEL-5 = assay: Growth inhibition of human SK-MEL-5 cells incubated for 48 hrs by sulforhodamine B assay; assay type: functional; conditions: SK-MEL-5, 48 h
# UACC-257 = assay: Growth inhibition of human UACC257 cells incubated for 48 hrs by sulforhodamine B assay; assay type: functional; conditions: UACC-257, 48 h
# UACC-62 = assay: Growth inhibition of human UACC62 cells incubated for 48 hrs by sulforhodamine B assay; assay type: functional; conditions: UACC-62, 48 h
# IGROV-1 = assay: Growth inhibition of human IGROV1 cells incubated for 48 hrs by sulforhodamine B assay; assay type: functional; conditions: IGROV-1, 48 h
# OVCAR-3 = assay: Growth inhibition of human OVCAR3 cells incubated for 48 hrs by sulforhodamine B assay; assay type: functional; conditions: OVCAR-3, 48 h
# OVCAR-4 = assay: Growth inhibition of human OVCAR4 cells incubated for 48 hrs by sulforhodamine B assay; assay type: functional; conditions: OVCAR-4, 48 h
# OVCAR-5 = assay: Growth inhibition of human OVCAR5 cells incubated for 48 hrs by sulforhodamine B assay; assay type: functional; conditions: OVCAR-5, 48 h
# OVCAR-8 = assay: Growth inhibition of human OVCAR8 cells incubated for 48 hrs by sulforhodamine B assay; assay type: functional; conditions: OVCAR-8, 48 h
# NCI/ADR-RES = assay: Growth inhibition of human NCI/ADR-RES cells incubated for 48 hrs by sulforhodamine B assay; assay type: functional
# SK-OV-3 = assay: Growth inhibition of human SKOV3 cells incubated for 48 hrs by sulforhodamine B assay; assay type: functional; conditions: SK-OV-3, 48 h
# 786-0 = assay: Growth inhibition of human 786-0 cells incubated for 48 hrs by sulforhodamine B assay; assay type: functional; conditions: 786-0, 48 h
# A498 = assay: Growth inhibition of human A498 cells incubated for 48 hrs by sulforhodamine B assay; assay type: functional; conditions: A498, 48 h
# ACHN = assay: Growth inhibition of human ACHN cells incubated for 48 hrs by sulforhodamine B assay; assay type: functional
# CAKI-1 = assay: Growth inhibition of human Caki1 cells incubated for 48 hrs by sulforhodamine B assay; assay type: functional; conditions: CAKI-1, 48 h
# RXF 393 = assay: Growth inhibition of human RXF393 cells incubated for 48 hrs by sulforhodamine B assay; assay type: functional; conditions: RXF 393, 48 h
# SN12C = assay: Growth inhibition of human SN12C cells incubated for 48 hrs by sulforhodamine B assay; assay type: functional
# TK-10 = assay: Growth inhibition of human TK10 cells incubated for 48 hrs by sulforhodamine B assay; assay type: functional; conditions: TK-10, 48 h
# UO-31 = assay: Growth inhibition of human UO31 cells incubated for 48 hrs by sulforhodamine B assay; assay type: functional; conditions: UO-31, 48 h
# DU-145 = assay: Growth inhibition of human DU145 cells incubated for 48 hrs by sulforhodamine B assay; assay type: functional; conditions: DU-145, 48 h
# MCF7 = assay: Growth inhibition of human MCF7 cells incubated for 48 hrs by sulforhodamine B assay; assay type: functional; conditions: MCF7, 48 h
# MDA-MB-231 = assay: Growth inhibition of human MDA-MB-231 cells incubated for 48 hrs by sulforhodamine B assay; assay type: functional; conditions: MDA-MB-231, 48 h
# Hs-578T = assay: Growth inhibition of human Hs578T cells incubated for 48 hrs by sulforhodamine B assay; assay type: functional
# BT-549 = assay: Growth inhibition of human BT549 cells incubated for 48 hrs by sulforhodamine B assay; assay type: functional; conditions: BT-549, 48 h
# T47D = assay: Growth inhibition of human T47D cells incubated for 48 hrs by sulforhodamine B assay; assay type: functional
# MDA-MB-468 = assay: Growth inhibition of human MDA-MB-468 cells incubated for 48 hrs by sulforhodamine B assay; assay type: functional; conditions: MDA-MB-468, 48 h
smiles,measurement,setting,value
COc1ccc2c(c1)CCCN2c1nc(C)nc2c(Cc3ccccc3)c[nH]c12,GI50,CCRF-CEM,226 nM
same,inhibition,Bos taurus,43%
same,IC50,HeLa,250 nM
same,GI50,HL-60(TB),222 nM
same,GI50,K562,111 nM
same,GI50,MOLT-4,345 nM
same,GI50,RPMI-8226,266 nM
same,GI50,SR,922 nM
same,GI50,A549,406 nM
same,GI50,EKVX,463 nM
same,GI50,HOP-62,379 nM
same,GI50,HOP-92,189 nM
same,GI50,NCI-H226,136 nM
same,GI50,NCI-H23,320 nM
same,GI50,NCI-H322M,362 nM
same,GI50,NCI-H460,337 nM
same,GI50,NCI-H522,316 nM
same,GI50,COLO 205,232 nM
same,GI50,HCC 2998,318 nM
same,GI50,HCT-116,368 nM
same,GI50,HCT-15,366 nM
same,GI50,KM12,366 nM
same,GI50,SW-620,370 nM
same,GI50,SF-268,723 nM
same,GI50,SF-295,192 nM
same,GI50,SF-539,260 nM
same,GI50,SNB-19,549 nM
same,GI50,SNB-75,182 nM
same,GI50,U-251,316 nM
same,GI50,LOX IMVI,521 nM
same,GI50,Malme-3M,330 nM
same,GI50,M14,252 nM
same,GI50,MDA-MB-435,341 nM
same,GI50,SK-MEL-28,368 nM
same,GI50,SK-MEL-5,325 nM
same,GI50,UACC-257,108 nM
same,GI50,UACC-62,659 nM
same,GI50,IGROV-1,440 nM
same,GI50,OVCAR-3,285 nM
same,GI50,OVCAR-4,468 nM
same,GI50,OVCAR-5,543 nM
same,GI50,OVCAR-8,487 nM
same,GI50,NCI/ADR-RES,265 nM
same,GI50,SK-OV-3,423 nM
same,GI50,786-0,934 nM
same,GI50,A498,197 nM
same,GI50,ACHN,830 nM
same,GI50,CAKI-1,341 nM
same,GI50,RXF 393,212 nM
same,GI50,SN12C,618 nM
same,GI50,TK-10,123 nM
same,GI50,UO-31,390 nM
same,GI50,DU-145,383 nM
same,GI50,MCF7,248 nM
same,GI50,MDA-MB-231,641 nM
same,GI50,Hs-578T,582 nM
same,GI50,BT-549,755 nM
same,GI50,T47D,128 nM
same,GI50,MDA-MB-468,153 nM

# — ChEMBL document CHEMBL3997769, “Discovery and preclinical evaluation of 7-benzyl-N-(substituted)-pyrrolo[3,2-d]pyrimidin-4-amines as single agents with microtubule targeting effects along with triple-acting angiokinase inhibition as antitumor agents” (Bioorg Med Chem, 2017)
